Source: ChEMBL document CHEMBL1149808, “Cyclic nucleotide phosphodiesterase type 4 inhibitors: evaluation of pyrazolo[1,5-a]-1,3,5-triazine ring system as an adenine bioisostere” (Eur J Med Chem, 2008)
Values belong to the compound of their own block, whether it stands above or below them.

What was measured:
[1] = Inhibition of PDE4
Summary of the method: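 PDE4 from bovine aorta media layer; [³H]-cAMP hydrolysis, two-step assay, with 1 mM EGTA and cGMP 50 added to suppress PDE3, 50 mM Tris-HCl pH 7.5, 2 mM magnesium acetate, 1 mg/mL BSA, 1% DMSO. IC50 by regression over concentration-response data, mean of three runs.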

[2] = target: T1, cGMP-dependent 3',5'-cyclic phosphodiesterase (Bos taurus) (UniProt P14099); experiment: Inhibition of bovine aorta PDE2 at 10 uM in presence of cGMP
T1 sequence (whole entry): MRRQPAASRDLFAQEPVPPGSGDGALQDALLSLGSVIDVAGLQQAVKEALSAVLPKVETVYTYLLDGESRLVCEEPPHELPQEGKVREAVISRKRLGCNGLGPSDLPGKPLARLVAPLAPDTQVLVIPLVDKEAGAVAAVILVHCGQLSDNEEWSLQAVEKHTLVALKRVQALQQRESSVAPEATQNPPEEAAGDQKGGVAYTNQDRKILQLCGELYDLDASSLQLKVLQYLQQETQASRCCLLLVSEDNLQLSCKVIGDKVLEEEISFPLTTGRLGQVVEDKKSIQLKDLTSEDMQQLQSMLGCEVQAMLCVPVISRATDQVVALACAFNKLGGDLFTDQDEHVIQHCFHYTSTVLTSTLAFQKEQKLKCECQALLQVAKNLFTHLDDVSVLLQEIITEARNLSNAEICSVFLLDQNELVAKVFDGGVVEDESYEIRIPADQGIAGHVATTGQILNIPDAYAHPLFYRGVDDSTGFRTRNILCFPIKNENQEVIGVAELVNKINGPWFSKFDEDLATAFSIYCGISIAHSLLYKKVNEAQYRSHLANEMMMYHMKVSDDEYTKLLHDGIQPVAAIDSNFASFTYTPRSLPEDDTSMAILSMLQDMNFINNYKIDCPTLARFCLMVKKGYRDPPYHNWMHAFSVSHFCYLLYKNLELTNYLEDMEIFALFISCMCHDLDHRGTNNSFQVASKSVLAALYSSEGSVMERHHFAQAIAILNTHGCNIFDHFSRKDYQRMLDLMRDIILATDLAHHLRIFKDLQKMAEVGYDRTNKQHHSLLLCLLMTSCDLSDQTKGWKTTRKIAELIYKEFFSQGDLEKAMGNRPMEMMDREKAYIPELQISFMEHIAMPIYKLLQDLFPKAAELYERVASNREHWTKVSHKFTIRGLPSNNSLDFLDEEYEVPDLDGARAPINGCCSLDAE
Summary of the method: (§1)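 PDE2 isolated from cultured bovine aortic endothelial cells; two-step assay using [³H]-cAMP plus 1 mM EGTA in 50 mM Tris-HCl pH 7.5, 2 mM magnesium acetate, 1 mg/mL BSA; activated state with 5 cGMP. DMSO 1% final; IC50 by regression from concentration-response curves, three determinations.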

[3] = Inhibition of PDE1 at 10 uM in absence of calmodulin
[4] = target: T1, cGMP-dependent 3',5'-cyclic phosphodiesterase (Bos taurus); experiment: Inhibition of bovine aorta PDE2 at 10 uM in absence of cGMP
[5] = Inhibition of PDE5 at 10 uM
Summary of the method: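 Bovine aortic media PDE5 measured as [³H]-cGMP hydrolysis in two-step assay with 1 mM EGTA, 50 mM Tris-HCl pH 7.5, 2 mM magnesium acetate, 1 mg/mL BSA; inhibitor in DMSO, 1% final.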

[6] = Inhibition of PDE3 at 10 uM
Summary of the method: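 Bovine aortic media PDE3, two-step assay with [³H]-cAMP plus 1 mM EGTA in Tris-HCl 50 mM pH 7.5, 2 mM Mg acetate, BSA 1 mg/mL; rolipram 50 present to block PDE4 contamination. DMSO 1% final.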

[7] = Inhibition of PDE1 at 10 uM in presence of calmodulin
Summary of the method: (§2)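 PDE1 purified from bovine aorta media layer; two-step radioassay with [³H]-cGMP substrate in 50 mM Tris-HCl pH 7.5, 2 mM magnesium acetate, 1 mg/mL BSA. Calmodulin-activated state: 18 nM calmodulin plus 10 mM CaCl₂. Inhibitors from DMSO, 1% final. IC50 by regression from concentration-response curves, mean of three determinations.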

[8] = test system: PBMC; experiment: Antiinflammatory activity in human PBMC assessed as inhibition of LPS-stimulated TNFalpha release after 24 hrs by trypan blue exclusion test; type: functional, cell-based; details: in the assay text read “ELISA” for “trypan blue exclusion test”
Summary of the method: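 Human PBMCs from density-gradient interface, washed in HBSS-CMF, 2 × 10⁶ cells/mL, exposed to drug 10^-8 to 10^-5 M with or without Salmonella abortus equi LPS, 24 h, 37 °C, 5% CO₂. Supernatants stored at -80 °C, then TNFα measured by two-site ELISA (OD 450 nm, o-phenylenediamine), interpolated on standard curve by four-parameter logistics; viability by Trypan blue exclusion.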

[9] = Inhibition of PDE1 in presence of calmodulin; summary of the method: as §2
[10] = target: T2, cGMP-dependent 3',5'-cyclic phosphodiesterase (Bos taurus, UniProt P14099); experiment: Inhibition of bovine aorta PDE2 in presence of cGMP; summary of the method: as §1
T2 sequence (P14099 whole entry): T1 sequence (whole entry)

SMILES: CNc1nc(C)nc2c(-c3cccc(C(C)=O)c3)cnn12
IC50 [1]: 540 nM

SMILES: CNc1nc(C)nc2c(-c3cccs3)cnn12
IC50 [1]: 2400 nM

SMILES: CC#Cc1cnn2c(NC)nc(C)nc12
IC50 [1]: 6400 nM

SMILES: CNc1nc(C)nc2c(Cc3ccc4ccccc4c3)cnn12
IC50 [1]: 270 nM

SMILES: CNc1nc(C)nc2c(-c3cccc4ccccc34)cnn12
IC50 [1]: 210 nM

SMILES: CNc1nc(C)nc2c(-c3ccccc3)cnn12
inhibition [2]: 11% | inhibition [3]: 21% | inhibition [4]: 3.6% | inhibition [5]: 11% | IC50 [1]: 270 nM | inhibition [6]: 2.7% | inhibition [7]: 20%

SMILES: CNc1nc(C)nc2c(-c3ccco3)cnn12
IC50 [1]: 3100 nM

SMILES: CCC(O)c1cnn2c(NC)nc(C)nc12 (stereo not given)
IC50 [1]: 4800 nM

SMILES: CNc1nc(C)nc2c(-c3cccc([N+](=O)[O-])c3)cnn12
IC50 [1]: 1200 nM

SMILES: CNc1nc(C)nc2c1ncn2Cc1ccccc1
IC50 [1]: 280 nM

SMILES: CNc1nc(C)nc2c(-c3cccc(C(F)(F)F)c3)cnn12
IC50 [1]: 130 nM

SMILES: CCCC#Cc1cnn2c(NC)nc(C)nc12
IC50 [1]: 410 nM

SMILES: CNc1nc(C)nc2c(-c3cc4ccccc4s3)cnn12
IC50 [1]: 3500 nM

SMILES: CNc1nc(C)nc2c(-c3cc4ccccc4o3)cnn12
IC50 [1]: 6200 nM

SMILES: CNc1nc(C)nc2c(C(=O)c3ccccc3)cnn12
inhibition [2]: 17% | inhibition [3]: 16% | inhibition [4]: 15% | inhibition [5]: 8% | IC50 [1]: 120 nM | inhibition [6]: 11% | inhibition [7]: 29%

SMILES: CNc1nc(C)nc2c(-c3ccccc3Cl)cnn12
IC50 [1]: 2900 nM

Stronger by IC50 [1], values ahead:

IC50 [1]: 88 nM
SMILES: CCCc1nc(NC)c2ncn(Cc3ccccc3)c2n1

inhibition [2]: 31% | inhibition [3]: 27% | inhibition [4]: 19% | inhibition [5]: 38% | IC50 [1]: 13 nM | inhibition [6]: 16% | inhibition [7]: 35%
SMILES: CCCc1nc(NC)n2ncc(Cc3ccccc3OC)c2n1
Activity [8]: Dose-dependent effect

IC50 [1]: 61 nM
SMILES: CNc1nc(C)nc2c1ncn2Cc1ccccc1OC

IC50 [1]: 100 nM
SMILES: CNc1nc(C)nc2c(Cc3ccco3)cnn12

IC50 [1]: 77 nM
SMILES: CNc1nc(C(F)(F)F)nc2c(Cc3ccccc3)cnn12
Activity [8]: Dose-dependent effect

IC50 [1]: 7 nM
SMILES: CCCc1nc(NC)c2ncn(Cc3ccccc3OC)c2n1

IC50 [9]: 14000 nM | inhibition [3]: 37% | inhibition [4]: 19% | IC50 [10]: 56000 nM | inhibition [5]: 33% | IC50 [1]: 98 nM | inhibition [6]: 8.6%
SMILES: CNc1nc(C)nc2c(Cc3ccccc3)cnn12

IC50 [1]: 1.4 nM
SMILES: CNc1nc(C(F)(F)F)nc2c1ncn2Cc1ccccc1OC

IC50 [1]: 70 nM
SMILES: CNc1nc(C)nc2c(Cc3cccs3)cnn12

inhibition [2]: 20% | inhibition [3]: 24% | inhibition [4]: 20% | inhibition [5]: 16% | IC50 [1]: 48 nM | inhibition [6]: 10% | inhibition [7]: 25%
SMILES: CCCc1nc(NC)n2ncc(Cc3ccccc3)c2n1

IC50 [1]: 78 nM
SMILES: CNc1nc(C)nc2c(Cc3ccoc3)cnn12

inhibition [3]: 20% | inhibition [4]: 16% | inhibition [5]: 74% | IC50 [1]: 11 nM | inhibition [6]: 24%
SMILES: CNc1nc(C(F)(F)F)nc2c(Cc3ccccc3OC)cnn12
Activity [8]: Dose-dependent effect
